The compounds below were run on Mus musculus (assay: Toxicity in human UACC-903 cells xenografted in Harlan Sprague-Dawley athymic nude mouse assessed as effect on body weight at 0.76 uM, ip administered three times per week). Conditions: in vivo.
Type: organism-based
Procedure, shortened: (§1)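 Female athymic nude mice aged 4–6 weeks received 5×10^6 UACC 903 cells s.c. in 0.2 ml DMEM/10% FBS above both rib cages. After six days they were randomized (5 mice/group, 2 tumors/mouse) and dosed i.p. with 0.76 μmoles (3 ppm selenium) Mon/Wed/Fri; controls received DMSO vehicle. Caliper tumor volume (mm³) and body weight were recorded thrice weekly.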
`[Se]=C=NCCCCc1ccccc1` [PHENYLBUTYL ISOSELENOCYANATE] was tested, and the Activity was “Non-toxic”. In the case of `[Se]=C=NCc1ccccc1` [BENZYLISOSELENOCYANATE], the Activity is reported as “Non-toxic”. With `[Se]=C=NCCc1ccccc1` [PHENETHYLISOSELENOCYANATE] the Activity was “Non-toxic”.

Each compound was assayed on UACC-903 (assay: Cytotoxicity against human UACC-903 cells after 24 hrs by MTS assay). Conditions: UACC-903, 24 h.
`CC(=O)NC(CSC(=[Se])NCCCCc1ccccc1)C(=O)O` (centres undefined) was tested, and the IC50 was 17 µM. Compound `CC(=O)NC(CSC(=S)NCCCCc1ccccc1)C(=O)O` (centres undefined) has an IC50 of 24 µM. `[Se]=C=NCCCCc1ccccc1` [PHENYLBUTYL ISOSELENOCYANATE] showed an IC50 of 10 µM. `[Se]=C=NCc1ccccc1` [BENZYLISOSELENOCYANATE] gave an IC50 of 16 µM. In the case of `[Se]=C=NCCc1ccccc1` [PHENETHYLISOSELENOCYANATE], the IC50 is reported as 12 µM.

Each compound was assayed on UACC-903 (assay: Cytotoxicity against human UACC-903 cells assessed as decrease in cell viability after 24 hrs by MTS assay relative to control). Conditions: not given.
Type: functional, cell-based
Procedure, shortened: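 UACC 903 melanoma cells, 5×10^3 per well in DMEM with 10% FBS, were exposed after 24 h to DMSO or 5, 10 or 15 μM agent for 24 h. Viability was read by MTS tetrazolium reduction to formazan and expressed as percent of DMSO control, as the mean of three independent experiments with SEM.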
`[Se]=C=NCCCCc1ccccc1` [PHENYLBUTYL ISOSELENOCYANATE] was tested, and the Activity was “Dose-dependent effect”. `[Se]=C=NCc1ccccc1` [BENZYLISOSELENOCYANATE] was tested, and the Activity was “Dose-dependent effect”. `[Se]=C=NCCc1ccccc1` [PHENETHYLISOSELENOCYANATE] was tested, and the Activity was “Dose-dependent effect”.

Same assay, conditions: UACC-903, 24 h
With `CC(=O)NC(CSC(=[Se])NCCCCc1ccccc1)C(=O)O` (centres undefined) the IC50 was 10 µM. Compound `CC(=O)NC(CSC(=S)NCCCCc1ccccc1)C(=O)O` (centres undefined) has an IC50 of 24 µM.

These compounds were tested on UACC-903 (assay: Induction of apoptosis in human UACC-903 cells assessed as increase in caspase 7 activity after 24 hrs relative to control). Conditions: not given.
Type: functional, cell-based
Procedure, shortened: (§2)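 Apoptosis was measured in UACC 903 cells seeded at 5×10^3 per well and treated 24 h with DMSO vehicle or increasing agent concentrations. Combined caspase-3/7 activity was read with the Apo-ONE homogeneous caspase-3/7 kit and reported as fold increase over vehicle-treated cells, averaged over three independent experiments with SEM.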
For `[Se]=C=NCCCCc1ccccc1` [PHENYLBUTYL ISOSELENOCYANATE], the Activity was “Dose-dependent effect”. For `[Se]=C=NCc1ccccc1` [BENZYLISOSELENOCYANATE], the Activity was “Dose-dependent effect”. With `[Se]=C=NCCc1ccccc1` [PHENETHYLISOSELENOCYANATE] the Activity was “Dose-dependent effect”.

What follows are compounds tested on UACC-903 (assay: Induction of apoptosis in human UACC-903 cells assessed as increase in caspase 3 activity after 24 hrs relative to control). Conditions: not given.
Type: functional, cell-based
Procedure, shortened: as §2
`[Se]=C=NCCCCc1ccccc1` [PHENYLBUTYL ISOSELENOCYANATE] was tested, and the Activity was “Dose-dependent effect”. With `[Se]=C=NCc1ccccc1` [BENZYLISOSELENOCYANATE] the Activity was “Dose-dependent effect”. For `[Se]=C=NCCc1ccccc1` [PHENETHYLISOSELENOCYANATE], the Activity was “Dose-dependent effect”.

The compounds below were run on T98G (assay: Cytotoxicity against human T98G cells after 24 hrs by MTS assay). Conditions: not given.
With `[Se]=C=NCCCCc1ccccc1` [PHENYLBUTYL ISOSELENOCYANATE] the IC50 was 27 µM. In the case of `[Se]=C=NCc1ccccc1` [BENZYLISOSELENOCYANATE], the IC50 is reported as 43 µM. With `[Se]=C=NCCc1ccccc1` [PHENETHYLISOSELENOCYANATE] the IC50 was 24 µM.

What follows are compounds tested on MDA-MB-231 (assay: Cytotoxicity against human MDA-MB-231 cells after 24 hrs by MTS assay). Conditions: MDA-MB-231, 24 h.
With `[Se]=C=NCCCCc1ccccc1` [PHENYLBUTYL ISOSELENOCYANATE] the IC50 was 21 µM. `[Se]=C=NCc1ccccc1` [BENZYLISOSELENOCYANATE] showed an IC50 of 29 µM. `[Se]=C=NCCc1ccccc1` [PHENETHYLISOSELENOCYANATE] was tested, and the IC50 was 20 µM.

Each compound was assayed on PC-3 (assay: Cytotoxicity against human PC-3 cells after 24 hrs by MTS assay). Conditions: PC-3, 24 h.
`[Se]=C=NCCCCc1ccccc1` [PHENYLBUTYL ISOSELENOCYANATE] gave an IC50 of 19 µM. `[Se]=C=NCc1ccccc1` [BENZYLISOSELENOCYANATE] gave an IC50 of 24 µM. `[Se]=C=NCCc1ccccc1` [PHENETHYLISOSELENOCYANATE] gave an IC50 of 16 µM.

The compounds below were run on UACC-903 (assay: Antiproliferative activity against human UACC-903 cells assessed as BrdU incorporation after 24 hrs by ELISA relative to control). Conditions: not given.
Type: functional, cell-based
Procedure, shortened: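 UACC 903 cells, 5×10^3 per well, treated 24 h with DMSO vehicle or increasing concentrations of test agents. Proliferating cells were measured by BrdU incorporation with a BrdU ELISA kit. Values are expressed as percent of DMSO-treated cells, as the mean of three independent experiments with SEM.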
With `[Se]=C=NCCCCc1ccccc1` [PHENYLBUTYL ISOSELENOCYANATE] the Activity was “Dose-dependent effect”. With `[Se]=C=NCc1ccccc1` [BENZYLISOSELENOCYANATE] the Activity was “Dose-dependent effect”. `[Se]=C=NCCc1ccccc1` [PHENETHYLISOSELENOCYANATE] was tested, and the Activity was “Dose-dependent effect”.

These compounds were tested on Caco-2 (assay: Cytotoxicity against human Caco-2 cells after 24 hrs by MTS assay). Conditions: Caco-2, 24 h.
Compound `[Se]=C=NCCCCc1ccccc1` [PHENYLBUTYL ISOSELENOCYANATE] has an IC50 of 12 µM. For `[Se]=C=NCc1ccccc1` [BENZYLISOSELENOCYANATE], the IC50 was 13 µM. `[Se]=C=NCCc1ccccc1` [PHENETHYLISOSELENOCYANATE] gave an IC50 of 11 µM.

Each compound was assayed on HT-1080 (assay: Cytotoxicity against human HT1080 cells after 24 hrs by MTS assay). Conditions: HT-1080, 24 h.
Work on `[Se]=C=NCCCCc1ccccc1` [PHENYLBUTYL ISOSELENOCYANATE] yielded an IC50 of 11 µM. Compound `[Se]=C=NCc1ccccc1` [BENZYLISOSELENOCYANATE] has an IC50 of 13 µM. With `[Se]=C=NCCc1ccccc1` [PHENETHYLISOSELENOCYANATE] the IC50 was 12 µM.

What follows are compounds tested on UACC-903 (assay: Antitumor activity in human UACC-903 cells xenografted in Harlan Sprague-Dawley athymic nude mouse assessed as reduction in tumor size at 0.76 uM, ip administered three times per week). Conditions: not given.
Type: functional
Parameters: scale not given: the % may be the effect or the level left
Procedure, shortened: as §1
With `[Se]=C=NCCCCc1ccccc1` [PHENYLBUTYL ISOSELENOCYANATE] the Activity was 30%. With `[Se]=C=NCCc1ccccc1` [PHENETHYLISOSELENOCYANATE] the Activity was 30%.
